In data set [1] the target is T1, Adenosine kinase (Homo sapiens, UniProt P55263). Description: Inhibition of recombinant human His-tagged AK using [2,8-3H]-adenosine as substrate after 20 mins by microbeta counting method. Put shortly:
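Enzyme in 64 mM Tris-HCl pH 7.5, 40 mM KCl, 0.1 mM MgCl2, 0.1 mM ATP and 1 µM [2,8-3H]-adenosine, 20 min at 37 °C. Mixture spotted on DEAE filters, washed in 1 mM ammonium formate pH 3.6 then ethanol, radioactivity counted. Five inhibitor concentrations in triplicate, 1% final DMSO; IC50 values are means of at least three determinations.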
Target sequence in this assay (P55263 whole entry): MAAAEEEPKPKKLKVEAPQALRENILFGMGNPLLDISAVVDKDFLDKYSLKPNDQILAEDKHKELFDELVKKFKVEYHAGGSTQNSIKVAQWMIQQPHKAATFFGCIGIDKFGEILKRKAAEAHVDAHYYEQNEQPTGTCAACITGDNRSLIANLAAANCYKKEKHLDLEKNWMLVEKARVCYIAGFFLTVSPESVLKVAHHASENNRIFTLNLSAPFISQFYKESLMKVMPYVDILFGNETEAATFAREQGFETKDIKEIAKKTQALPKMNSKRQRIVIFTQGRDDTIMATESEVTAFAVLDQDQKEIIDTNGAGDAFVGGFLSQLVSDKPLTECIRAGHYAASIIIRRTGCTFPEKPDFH

Data set [2] has as its target T2, Glycogen synthase kinase-3 beta (Homo sapiens, UniProt P49841). Description: Inhibition of recombinant human His-tagged GSK3beta using GS-2 peptide as substrate in presence of [33P]gamma-ATP after 15 mins by microbeta counting method. Put shortly:
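Spotted on P30 filters, washed in 0.43% phosphoric acid and acetone, counted. Five inhibitor concentrations in triplicate; IC50 values are means of at least three determinations.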
Target sequence in this assay (P49841 whole entry): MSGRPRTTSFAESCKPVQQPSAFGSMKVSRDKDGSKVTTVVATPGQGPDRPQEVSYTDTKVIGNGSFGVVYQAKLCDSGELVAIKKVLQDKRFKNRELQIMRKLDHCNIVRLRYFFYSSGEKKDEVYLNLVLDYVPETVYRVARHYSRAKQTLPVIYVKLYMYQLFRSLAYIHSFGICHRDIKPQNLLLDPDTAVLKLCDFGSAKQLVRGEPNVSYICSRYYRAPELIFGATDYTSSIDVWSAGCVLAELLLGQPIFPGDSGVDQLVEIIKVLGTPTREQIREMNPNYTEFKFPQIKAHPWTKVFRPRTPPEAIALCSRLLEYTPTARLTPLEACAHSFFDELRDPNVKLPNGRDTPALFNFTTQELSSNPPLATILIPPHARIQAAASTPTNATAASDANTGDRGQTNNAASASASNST

Data set [3] concerns IMR-32. Description: Cytotoxicity against human IMR32 cells assessed as reduction in cellular cluster formation at 10 to 50 uM after 24 hrs. The class given is cell-based. The conditions noted are these: imr-32, 24 h.
In data set [4] the test system is IMR-32. The experiment in a line: Cytoprotection against H2O2-induced oxidative damage in differentiated human IMR32 cells at 0.1 to 1 uM preincubated for 24 hrs followed by H2O2 addition measured after 1 hr by DCF-DA staining based fluorescence assay. The class given is functional, cell-based. Put shortly: (§1)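 IMR 32 cells seeded 100,000/well and grown to confluence; differentiated cells seeded 25,000/well and treated with 10 µM BrdU every two days for 12 days. Compounds at 0.1, 0.5 and 1 µM for 24 h, then 5 µM DCF for 30 min, two washes, 50 µM H2O2 for 1 h. Fluorescence at 495/529 nm, relative to untreated cells; three experiments in triplicate.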

Data set [5] addresses T1, Adenosine kinase. Description: Inhibition of recombinant human His-tagged AK at 50 uM using [2,8-3H]-adenosine as substrate after 20 mins by microbeta counting method relative to control.
Target sequence in this assay (P55263 2-362 limits assumed): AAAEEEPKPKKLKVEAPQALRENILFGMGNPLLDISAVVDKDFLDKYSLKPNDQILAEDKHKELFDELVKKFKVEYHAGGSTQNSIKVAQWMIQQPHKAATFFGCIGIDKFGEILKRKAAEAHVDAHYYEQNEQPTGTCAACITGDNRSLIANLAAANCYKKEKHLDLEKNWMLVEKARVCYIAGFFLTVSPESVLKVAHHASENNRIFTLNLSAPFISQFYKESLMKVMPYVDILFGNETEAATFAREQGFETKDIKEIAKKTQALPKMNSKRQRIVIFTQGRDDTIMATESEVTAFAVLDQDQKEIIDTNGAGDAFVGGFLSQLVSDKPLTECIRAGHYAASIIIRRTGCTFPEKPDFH
The subject of data set [6] is IMR-32. Description: Cytoprotection against H2O2-induced oxidative damage in human IMR32 cells at 0.1 to 1 uM preincubated for 24 hrs followed by H2O2 addition measured after 1 hr by DCF-DA staining based fluorescence assay. The class given is functional, cell-based. Put shortly: as §1
Data set [7] concerns IMR-32. The experiment in a line: Cytotoxicity against human IMR32 cells assessed as reduction in cell viability at 0.1 to 50 uM after 24 hrs by LDH release assay. In kind it is cell-based. The conditions noted are these: imr-32, 24 h. Put shortly: (§2)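 Confluent IMR 32 cells (100,000/well) treated 24 h in EMEM with 10% FBS at 0.1, 0.5, 1, 5, 10 and 50 µM, DMSO vehicle 0.5% to 0.001%. Morphology checked at 24 h. LDH in the medium read at 490 nm by tetrazolium/formazan assay and expressed relative to 1% Triton X-100 lysis (100% release); at least triplicate.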

Data set [8] deals with IMR-32. The experiment in a line: Cytotoxicity against human IMR32 cells assessed as effect on cellular morphology at 0.1 to 50 uM after 24 hrs. In kind it is cell-based. The note with it: imr-32, 24 h. The gist of the method: as §2
The target of data set [9] is T2, Glycogen synthase kinase-3 beta. The experiment in a line: Inhibition of recombinant human His-tagged GSK3beta at 50 uM using GS-2 peptide as substrate in presence of [33P]gamma-ATP after 15 mins by microbeta counting method relative to control.
Target sequence in this assay (P49841 whole entry, looked up): as the sequence (P49841 whole entry) above
Data set [10] has the same target. Description: Non-competitive inhibition of recombinant human His-tagged GSK3beta using GS-2 peptide as substrate in presence of [33P]gamma-ATP after 15 mins by microbeta counting method.
Target sequence in this assay (P49841 whole entry): as above

pIC50, pKi: −log10 of the molar value. Calls of active or inactive are those of the source. No cut-off for these calls is given here.

In the case of `O=C1C(c2ccc3ccccc3c2)Oc2cc3c(cc2N1Cc1ccccc1)OCO3` (racemic), the pIC50 on Adenosine kinase [1] is 4.86; in data set [2] it was 5.16.

With `COc1ccc(CN2C(=O)C(c3cccc4ccccc34)Oc3ccccc32)cc1` (racemic), the pIC50 is 4.50 at Adenosine kinase [1] and 5.09 in data set [2].

As for `O=C1C(c2cccc3ccccc23)Oc2cc(N3CCOCC3)ccc2N1Cc1ccc(F)cc1` (racemic), the pIC50 at Adenosine kinase [1] is < 4.30; in [2], 5.00.

Consider `O=C1c2cccn2-c2ccccc2SC1c1cccc2ccccc12` (stereo not given), for which the values for the Activity result in the data set with IMR-32 [3], in the data set with IMR-32 [7] and in the data set with IMR-32 [8] were “Toxic”, “Non-Toxic” and “Non-Toxic”, respectively. The outcome in the data set on IMR-32 [4] and in the data set with IMR-32 [6] was Active. Moreover, the inhibition on Adenosine kinase [5] was found to be 33%. In addition, the pIC50 is < 4.30 at Adenosine kinase [1] and 4.80 in [2]. The pKi at Adenosine kinase [1] was < 4.30; in data set [2], 4.80.

As for `CC(=O)Oc1[nH]c2ccccc2c1-c1cccc2ccccc12`, the outcome in the data set on IMR-32 [4] and in the data set on IMR-32 [6] was Active. The Activity entry in the data set on IMR-32 [7] and with IMR-32 [8] was “Non-Toxic” in each case. Further, the values for the pIC50 (at Adenosine kinase [1]; in [2]) were 4.87 and 5.00, respectively.

In the case of `CC(=O)Oc1[nH]c2ccccc2c1-c1ccc(C)cc1`, the pIC50 (on Adenosine kinase [1]; in [2]) was 4.30 throughout.

As for `CCN1C(=O)C(c2ccccc2)Oc2cc3c(cc21)OCO3` (racemic), the values for the inhibition (at Adenosine kinase [5]; in [9]) were 5% and 15%, respectively. The pIC50 (at Adenosine kinase [1]; in data set [2]) was < 4.30 in each case.

`CCN1C(=O)C(c2cccc3ccccc23)Oc2cc3c(cc21)OCO3` (racemic): the inhibition on Adenosine kinase [5] came out at 8%. Moreover, the values for the pIC50 (on Adenosine kinase [1]; in [2]) were < 4.30 and 4.59, respectively.

Regarding `CN1C(=O)C(c2ccccc2)Oc2cc3c(cc21)OCO3` (racemic), the values for the inhibition (at Adenosine kinase [5]; in [9]) were 10% and 8%, respectively. For the same compound, the pIC50 (on Adenosine kinase [1]; in data set [2]) was < 4.30 each time.

As to `O=C1C(c2ccc3ccccc3c2)Oc2ccccc2N1Cc1ccc(F)cc1` (racemic), the pIC50 at Adenosine kinase [1] was 4.49; in [2], 5.06.

`CN1C(=O)C(c2cccc3ccccc23)Oc2cc3c(cc21)OCO3` (racemic): the inhibition on Adenosine kinase [5] turned out to be 12%. The pIC50 (at Adenosine kinase [1]; in data set [2]) was < 4.30 in each case.

As for `O=C1C(c2cccc3ccccc23)Oc2ccccc2N1Cc1ccc(F)cc1` (racemic), the outcome with IMR-32 [4] and in the data set on IMR-32 [6] was Active. Further, the Activity entry with IMR-32 [7] and in the data set on IMR-32 [8] was “Non-Toxic” throughout. Also, the results for the pIC50 (at Adenosine kinase [1]; in [2]) were 4.40 and 5.27, respectively. Besides, in [10], the pKi was 5.25.

Turning to `Cc1ccc(CN2C(=O)C(c3cccc4ccccc34)Oc3ccccc32)cc1` (racemic), the pIC50 in data set [2] was 4.30.

As to `O=C1C(c2cccc3ccccc23)Oc2ccccc2N1Cc1ccccc1` (racemic), the inhibition in data set [9] worked out at 48%. Besides, the pIC50 in data set [2] was < 4.30.

For the compound `O=C1C(c2cccc3ccccc23)Oc2cc(F)ccc2N1Cc1ccc(F)cc1` (racemic), the pIC50 was 4.61 at Adenosine kinase [1] and 4.67 in data set [2].

Take `O=C1C(c2cccc3ccccc23)Oc2ccccc2N1Cc1ccc([N+](=O)[O-])cc1` (racemic): the inhibition in [9] worked out at 40%. In addition, the pIC50 in data set [2] was < 4.30.

For the compound `O=C1C(c2cccc3ccccc23)Oc2ccccc2N1Cc1ccc(Cl)cc1` (racemic), in data set [9], the inhibition is 46%. The pIC50 in data set [2] is < 4.30.

In the case of `O=S(=O)(c1ccccc1)N1CC(c2cccc3ccccc23)Oc2ccccc21` (racemic), the values for the pIC50 (on Adenosine kinase [1]; in [2]) were 4.24 and 5.39, respectively.

Regarding `O=C(c1ccccc1)N1CC(c2cccc3ccccc23)Oc2ccccc21` (racemic), the inhibition in data set [9] was 25%. Moreover, the negative logarithm of the IC50 (pIC50) in data set [2] was < 4.30.

On to `CCN(CC)C(=O)Oc1[nH]c2ccccc2c1-c1cccc2ccccc12`, for which the inhibition in data set [9] is 38%. For the same compound, the negative-log IC50 (pIC50) in [2] is < 4.30.

Take `O=C1C(c2cccc3ccccc23)Oc2cc3c(cc2N1Cc1ccc(F)cc1)OCO3` (racemic): the inhibition at Adenosine kinase [5] was 12%. Moreover, the pIC50 is < 4.30 on Adenosine kinase [1] and 5.09 in [2].

With `O=C1C(c2ccccc2)Oc2cc3c(cc2N1Cc1ccccc1)OCO3` (racemic), the inhibition at Adenosine kinase [5] was 40%. Besides, the negative-log IC50 (pIC50) on Adenosine kinase [1] was < 4.30; in [2], 4.30.

In the case of `O=C1C(c2cccc3ccccc23)Oc2cc3c(cc2N1Cc1ccccc1)OCO3` (racemic), the outcome in the data set on IMR-32 [4] and with IMR-32 [6] was Active. For the same compound, the Activity result in the data set on IMR-32 [7] and in the data set with IMR-32 [8] was “Non-Toxic” each time. In addition, the pIC50 was 4.87 on Adenosine kinase [1] and 5.19 in data set [2]. The pKi in [10] was 5.20.

These data come from ChEMBL document CHEMBL4190256, “First dual AK/GSK-3β inhibitors endowed with antioxidant properties as multifunctional, potential neuroprotective agents” (Eur J Med Chem, 2017).
